Experimental data from ChEMBL document CHEMBL1909500, “Synthesis and in vitro anticancer activity of 6,7-methylenedioxy (or 5-hydroxy-6-methoxy)-2-(substituted selenophenyl)quinolin-4-one analogs” (Eur J Med Chem, 2011).

Tests used:
HL-60 = assay: Cytotoxicity against human HL60 cells after 48 hrs by MTT assay; type: functional, cell-based; settings: HL-60, 48 h
How it was run: (§1)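 H460 or HL-60 cells were exposed to vehicle or compound for 48 h. Growth was read by MTT reduction at 570 nm, and IC50 was calculated.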

[1] = Cytotoxicity against human Hep3B cells after 48 hrs by MTT assay; type: functional, cell-based, Hep 3B2
How it was run: (§2)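 Hep 3B (hepatoma) or Detroit 551 (normal skin) cells, grown at 37 °C and 5% CO₂ in DMEM with 10% FBS, penicillin/streptomycin and 1% L-glutamine, were used in log phase. Cells were exposed to vehicle or compound for 48 h. Growth was read by MTT reduction at 570 nm, and IC50 was calculated.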

NCI-H460 = assay: Cytotoxicity against human H460 cells after 48 hrs by MTT assay; type: functional, cell-based; settings: NCI-H460, 48 h; how it was run: as §1
Detroit 551 [2] = assay: Cytotoxicity against human Detroit 551 cells after 48 hrs by MTT assay; type: cell-based; settings: Detroit 551, 48 h; how it was run: as §2
Detroit 551 [3] = assay: Selectivity ratio of IC50 for human Detroit 551 cells to IC50 for human Hep3B cells
Detroit 551 [4] = assay: Selectivity ratio of IC50 for human Detroit 551 cells to IC50 for human H460 cells

`Oc1cc(-c2ccco2)nc2cc3c(cc12)OCO3` showed an IC50 (HL-60) of 6800 nM, an IC50 [1] greater than 15000 nM and an IC50 (NCI-H460) greater than 15000 nM. It also gave an IC50 (Detroit 551 [2]) greater than 15000 nM.

`O=c1cc(-c2ccc[se]2)[nH]c2cc3c(cc12)OCO3` gave an IC50 (HL-60) of 500 nM, an IC50 [1] of 800 nM and an IC50 (NCI-H460) of 1000 nM. The IC50 (Detroit 551 [2]) was 50000 nM, the “Ratio IC50” value (Detroit 551 [3]) was 50 and the “Ratio IC50” value (Detroit 551 [4]) was 50.

For `COc1ccc2[nH]c(-c3cc[se]c3)cc(=O)c2c1`, the IC50 (HL-60) was 700 nM, the IC50 [1] was 3700 nM and the IC50 (NCI-H460) was 2300 nM. The IC50 (Detroit 551 [2]) was greater than 10000 nM.

With `COc1ccc2[nH]c(-c3ccc(C)[se]3)cc(=O)c2c1O` the IC50 (HL-60) was 400 nM, the IC50 [1] was 800 nM and the IC50 (NCI-H460) was 900 nM. It also gave an IC50 (Detroit 551 [2]) greater than 50000 nM.

For `Cc1ccc(-c2cc(=O)c3cc4c(cc3[nH]2)OCO4)s1`, the IC50 (HL-60) was 300 nM, the IC50 [1] was 700 nM and the IC50 (NCI-H460) was 400 nM. For the same compound, the IC50 (Detroit 551 [2]) was greater than 5000 nM.

In the case of `COc1ccc2[nH]c(-c3ccc(C)[se]3)cc(=O)c2c1`, the IC50 (HL-60) is reported as 400 nM, the IC50 [1] is reported as 3000 nM and the IC50 (NCI-H460) is reported as 2000 nM. It also gave an IC50 (Detroit 551 [2]) greater than 10000 nM.

`O=c1cc(-c2ccsc2)[nH]c2cc3c(cc12)OCO3` gave an IC50 (HL-60) of 900 nM, an IC50 [1] of 2200 nM and an IC50 (NCI-H460) of 4300 nM. It also gave an IC50 (Detroit 551 [2]) greater than 25000 nM.

Work on `COc1ccc2[nH]c(-c3cc[se]c3)cc(=O)c2c1O` yielded an IC50 (HL-60) of 400 nM, an IC50 [1] of 300 nM and an IC50 (NCI-H460) of 800 nM. The IC50 (Detroit 551 [2]) was greater than 100000 nM.

Compound `O=c1cc(-c2cc[se]c2)[nH]c2cc3c(cc12)OCO3` has an IC50 (HL-60) of 900 nM, an IC50 [1] of 800 nM and an IC50 (NCI-H460) of 1400 nM. It also gave an IC50 (Detroit 551 [2]) greater than 10000 nM.

For `Cc1ccc(-c2cc(=O)c3cc4c(cc3[nH]2)OCO4)o1`, the IC50 (HL-60) was 4300 nM, the IC50 [1] was 10000 nM and the IC50 (NCI-H460) was 9800 nM. For the same compound, the IC50 (Detroit 551 [2]) was greater than 10000 nM.

In the case of `Oc1cc(-c2cccs2)nc2cc3c(cc12)OCO3`, the IC50 (HL-60) is reported as 1000 nM, the IC50 [1] is reported as 700 nM and the IC50 (NCI-H460) is reported as 1000 nM. The IC50 (Detroit 551 [2]) was greater than 5000 nM.

In the case of `O=c1cc(-c2ccoc2)[nH]c2cc3c(cc12)OCO3`, the IC50 (HL-60) is reported as 3400 nM, the IC50 [1] is reported as 9600 nM and the IC50 (NCI-H460) is reported as 15800 nM. It also gave an IC50 (Detroit 551 [2]) greater than 25000 nM.

With `COc1ccc2[nH]c(-c3ccc[se]3)cc(=O)c2c1O` the IC50 (HL-60) was 1100 nM, the IC50 [1] was 700 nM and the IC50 (NCI-H460) was 400 nM. For the same compound, the IC50 (Detroit 551 [2]) was 100000 nM.

`COc1ccc2[nH]c(-c3ccc[se]3)cc(=O)c2c1` showed an IC50 (HL-60) of 600 nM, an IC50 [1] of 3200 nM and an IC50 (NCI-H460) of 2400 nM. The IC50 (Detroit 551 [2]) was greater than 10000 nM.

With `COc1ccc2[nH]c(-c3ccc[se]3)cc(=O)c2c1OC` the IC50 (HL-60) was 7700 nM, the IC50 [1] was greater than 100000 nM and the IC50 (NCI-H460) was 91500 nM. The IC50 (Detroit 551 [2]) was greater than 100000 nM.

`COc1ccc2[nH]c(-c3ccc(C)[se]3)cc(=O)c2c1OC` showed an IC50 (HL-60) of 3100 nM, an IC50 [1] greater than 50000 nM and an IC50 (NCI-H460) greater than 50000 nM. The IC50 (Detroit 551 [2]) was greater than 50000 nM.

For `COc1ccc2[nH]c(-c3cc[se]c3)cc(=O)c2c1OC`, the IC50 (HL-60) was 1700 nM, the IC50 [1] was 100000 nM and the IC50 (NCI-H460) was 100000 nM. For the same compound, the IC50 (Detroit 551 [2]) was greater than 100000 nM.
